The subject of series [1] is Intracellular glutathione (GSH). As to the kind of experiment: CeeTox intracellular glutathione. Conditions: H4IIE cells.
A further series addresses CYP2C19 (Homo sapiens, UniProt P33261). As to the kind of experiment: Cloe Screen Cytochrome P450 Inhibition assay. Type of series: in vitro ADME.
The test system of series [2] is H4IIE cells. As to the kind of experiment: CeeTox cell mass. To be noted: 24 hr.
In the next series the target is T1, CYP1A2 (Homo sapiens, UniProt P05177).
T1 sequence (P05177 1-516): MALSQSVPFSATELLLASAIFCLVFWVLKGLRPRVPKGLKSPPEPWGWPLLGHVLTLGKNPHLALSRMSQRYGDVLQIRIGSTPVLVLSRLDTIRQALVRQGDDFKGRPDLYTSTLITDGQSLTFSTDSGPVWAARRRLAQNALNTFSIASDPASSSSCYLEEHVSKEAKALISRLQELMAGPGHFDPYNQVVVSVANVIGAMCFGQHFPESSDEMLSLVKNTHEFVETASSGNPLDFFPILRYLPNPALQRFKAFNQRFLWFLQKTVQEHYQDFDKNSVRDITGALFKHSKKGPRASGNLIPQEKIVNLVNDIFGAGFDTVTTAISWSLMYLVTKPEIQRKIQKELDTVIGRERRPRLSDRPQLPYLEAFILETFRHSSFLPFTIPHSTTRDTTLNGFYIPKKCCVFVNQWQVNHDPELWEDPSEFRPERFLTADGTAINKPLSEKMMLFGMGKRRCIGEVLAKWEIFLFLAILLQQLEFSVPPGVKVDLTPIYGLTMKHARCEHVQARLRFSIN
As to the kind of experiment: Cloe Screen Cytochrome P450 Inhibition assay. Type of series: in vitro ADME.

The test system of another series is S. typhimurium TA989. The series is described as follows: Ames test for mutagenicity, frame-shift strain. Format: cell-based. To be noted: first TA98 column; for TA98+S9: with S9, up to 10 μM; for TA98−S9: without S9, up to 10 μM.
Another series deals with CYP2D6 (Homo sapiens, UniProt P10635). The series is described as follows: Cloe Screen Cytochrome P450 Inhibition assay. Type of series: in vitro ADME. Put shortly: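 Run blinded. […] Metabolite formation was monitored by LC-MS/MS. IC50 was calculated from the decrease in metabolite formation relative to vehicle control. Quinidine served as positive control inhibitor.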
CYP2D6, sequence (P10635 whole entry): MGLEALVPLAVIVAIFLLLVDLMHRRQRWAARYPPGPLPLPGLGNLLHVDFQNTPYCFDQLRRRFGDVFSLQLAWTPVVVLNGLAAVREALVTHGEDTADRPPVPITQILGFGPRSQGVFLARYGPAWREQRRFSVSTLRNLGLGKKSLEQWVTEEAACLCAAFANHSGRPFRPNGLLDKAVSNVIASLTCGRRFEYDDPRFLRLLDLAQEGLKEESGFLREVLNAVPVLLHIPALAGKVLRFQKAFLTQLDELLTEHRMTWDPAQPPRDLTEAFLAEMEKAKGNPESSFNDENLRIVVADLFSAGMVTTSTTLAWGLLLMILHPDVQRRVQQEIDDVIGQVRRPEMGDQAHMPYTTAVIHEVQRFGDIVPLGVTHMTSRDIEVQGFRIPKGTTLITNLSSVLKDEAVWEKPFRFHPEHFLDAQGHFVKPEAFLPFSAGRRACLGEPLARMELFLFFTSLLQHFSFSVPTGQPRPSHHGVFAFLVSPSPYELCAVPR

Another series deals with CYP2C9 (Homo sapiens, UniProt P11712). The series is described as follows: Cloe Screen Cytochrome P450 Inhibition assay. Format: in vitro ADME.
CYP2C9, sequence (P11712 whole entry): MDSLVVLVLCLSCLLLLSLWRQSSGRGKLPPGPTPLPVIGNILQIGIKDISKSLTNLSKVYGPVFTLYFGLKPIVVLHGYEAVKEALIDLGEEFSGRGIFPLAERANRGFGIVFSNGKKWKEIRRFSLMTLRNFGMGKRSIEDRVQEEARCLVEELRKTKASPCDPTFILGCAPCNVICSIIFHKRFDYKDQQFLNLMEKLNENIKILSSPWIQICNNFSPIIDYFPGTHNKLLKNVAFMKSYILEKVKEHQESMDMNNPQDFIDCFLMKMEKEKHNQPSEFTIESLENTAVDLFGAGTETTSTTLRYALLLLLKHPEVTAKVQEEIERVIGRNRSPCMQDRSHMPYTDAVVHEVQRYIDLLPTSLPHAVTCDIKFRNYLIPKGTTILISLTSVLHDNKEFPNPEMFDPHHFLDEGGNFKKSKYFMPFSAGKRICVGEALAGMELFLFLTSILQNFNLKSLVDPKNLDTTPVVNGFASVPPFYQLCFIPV
The next series relates to Caspase 3. The series is described as follows: CeeTox apoptosis. Conditions: H4IIE cells; for Caspase 3 Activity (Index/Dose): dose: dose at which the index was seen; for Caspase 3 Activity (Index/Dose): index: index of RFU. Format: cell-based, rat.
The next series relates to 8-Isoprostane (8-ISO). The series is described as follows: CeeTox lipid peroxidation measured as 8-isoprostane. To be noted: H4IIE cells, 8-ISO score.
In series [3] the test system is H4IIE cells. As to the kind of experiment: CeeTox membrane toxicity. Conditions: 24 hr, α-GST leakage.
Series [4] has as its system H4IIE cells. The series is described as follows: CeeTox cellular ATP content. Conditions: 24 hr.
Another series relates to P-glycoprotein (MDR1). The series is described as follows: BBB penetration. Conditions: dog, MDCK-MDR1. Type of series: in vitro ADME, canine. Put shortly: (§1)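 MDCK cells transfected with human MDR1 (P-gp) were grown to a confluent monolayer over 4 days. Test compound was added apically, and A→B transport was followed over 60 min; B→A transport was also measured. Compound on each side was quantified by GC/MS. Papp was calculated for both directions, and efflux ratio = Papp B→A/Papp A→B. High BBB potential: Papp A→B ≥3.0×10⁻⁶ cm/s and efflux <3.0.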

In another series the test system is MDR1-MDCK cells. As to the kind of experiment: BBB penetration. Type of series: in vitro ADME, canine. Conditions: classification from Papp A→B and efflux. A digest of the protocol: as §1
A further series concerns the target CYP3A4 (Homo sapiens, UniProt P08684). As to the kind of experiment: Cloe Screen Cytochrome P450 Inhibition assay. Type of series: in vitro ADME.
For series [5], the system named is H4IIE cells. Type of series: cell-based. Conditions: 24 hr.
The next series concerns P-glycoprotein (PgP). As to the kind of experiment: P-glycoprotein. Conditions: H4IIE cells, MTT, 24 hr, single exposure concentration (20 or 50 μM), without CSA. Type of series: cell-based, rat.
For series [6], the system named is H4IIE cells. As to the kind of experiment: CeeTox analysis composite. Format: cell-based, rat. To be noted: for TC50 for all general toxicity measures (range over endpoints): range across CeeTox endpoints.
In the next series the test system is mouse cortical neurons. The series is described as follows: Cortical neuron glutamate excitotoxicity neuroprotection assay. Format: cell-based. To be noted: tested at 0.1 μM.
The test system of a further series is HT22 cells. The series is described as follows: In vitro ischemia assay. Format: cell-based. To be noted: Mus musculus, HT-22, read-out: HT22 EC50 (nM). Put shortly: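 Mouse HT22 hippocampal cells were grown in DMEM with 10 % FCS and seeded at 5×10^3 cells/well. Next day, medium was changed to DMEM with 7.5 % dialyzed FCS, and cells were exposed to 20 µM iodoacetic acid with or without varying test compound concentrations for 2 h. Medium was then replaced with compound-containing medium without IAA for 20 h. Viability was read by MTT (5 µg/ml, 4 h, 37 °C), solubilized in DMF/SDS pH 4.7, A570.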

Molecules are shown by their SMILES. Like-named read-outs stand apart in the source and are kept apart here.

CYP2C19, sequence (P33261 whole entry): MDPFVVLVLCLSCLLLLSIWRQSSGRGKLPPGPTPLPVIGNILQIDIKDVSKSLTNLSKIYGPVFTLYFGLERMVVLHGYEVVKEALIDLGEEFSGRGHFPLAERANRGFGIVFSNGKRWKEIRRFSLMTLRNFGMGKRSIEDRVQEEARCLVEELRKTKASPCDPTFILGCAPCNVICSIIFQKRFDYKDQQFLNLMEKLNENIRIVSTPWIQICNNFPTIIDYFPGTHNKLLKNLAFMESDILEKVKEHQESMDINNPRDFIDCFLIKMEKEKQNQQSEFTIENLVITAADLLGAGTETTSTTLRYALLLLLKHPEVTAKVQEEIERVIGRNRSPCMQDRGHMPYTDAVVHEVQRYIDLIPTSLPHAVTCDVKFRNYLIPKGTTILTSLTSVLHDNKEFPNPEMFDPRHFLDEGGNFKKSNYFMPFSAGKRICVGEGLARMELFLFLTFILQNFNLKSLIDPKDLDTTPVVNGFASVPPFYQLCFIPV
CYP3A4, sequence (P08684 2-503): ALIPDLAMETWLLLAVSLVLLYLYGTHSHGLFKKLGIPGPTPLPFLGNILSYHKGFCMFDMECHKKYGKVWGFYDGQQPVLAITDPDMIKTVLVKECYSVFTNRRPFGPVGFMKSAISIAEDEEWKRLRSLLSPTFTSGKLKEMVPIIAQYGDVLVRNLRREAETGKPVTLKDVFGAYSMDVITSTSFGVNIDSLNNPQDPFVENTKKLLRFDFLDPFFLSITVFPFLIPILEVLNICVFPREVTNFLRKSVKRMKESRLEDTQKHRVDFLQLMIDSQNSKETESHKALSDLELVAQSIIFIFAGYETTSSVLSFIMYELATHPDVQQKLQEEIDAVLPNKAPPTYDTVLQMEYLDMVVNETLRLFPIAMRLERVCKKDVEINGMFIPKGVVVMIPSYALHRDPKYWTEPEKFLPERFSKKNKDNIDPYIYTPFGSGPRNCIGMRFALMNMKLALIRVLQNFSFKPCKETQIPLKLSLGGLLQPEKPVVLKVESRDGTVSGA

In the case of `CCCc1ccc2oc(-c3ccc(O)c(O)c3)c(O)c(=O)c2c1` [CSMC-13, 6-propyl-3,3',4'-trihydroxy flavone], the “Total GSH TC50” value in series [1] stood at 252 µM. The half-maximal inhibitory concentration (IC50) against CYP2C19 was more than 10 µM; on CYP1A2 it was more than 25 µM; against CYP2D6, more than 10 µM; against CYP2C9, more than 10 µM; on CYP3A4, more than 10 µM. In addition, the “Cell Mass TC50” value with H4IIE cells [2] stood at 78 µM. Moreover, the “TA98+S9” value in the series with S. typhimurium TA989 is “Negative (Not mutagenic < 10 μM (NEGATIVE))”. The “TA98−S9” value in the series with S. typhimurium TA989 is on record as “Negative (Not mutagenic < 10 μM (NEGATIVE))”. The “Caspase 3 Activity (Index/Dose): dose” value with Caspase 3 was 100. The “Caspase 3 Activity (Index/Dose): index” value with Caspase 3 is given as 1 (0–200 = 1). Besides, in the series with 8-Isoprostane (8-ISO), the “Membrane Lipid Peroxidation” value is given as 2 (2 = Concentration related increase with maximum values ≥ 15 pg/mL). Further, in the series with H4IIE cells [3], the “MemTox TC50” value is more than 300 µM. Further, the “ATP TC50” value in the series on H4IIE cells [4] was determined as 58 µM. The Papp A→B at 60 min in the series on P-glycoprotein (MDR1) came to 0.1 ×10⁻⁶ cm/s. Besides, the efflux ratio at 60 min in the series on P-glycoprotein (MDR1) was 1. Further, the “BBB Potential” value in the series with MDR1-MDCK cells is “low”. Further, in the series on H4IIE cells [5], the “MTT TC50” value is 83 µM. In addition, the “% Control(Compound)” value in the series on P-glycoprotein (PgP) is listed as 87.9 % Control.
`O=c1c(O)c(-c2ccc(O)c(O)c2)oc2c1ccc1ccccc12` [CSMC-6, 3,3',4'-trihydroxy alpha-naphthoflavone]: the “Total GSH TC50” value in series [1] came out at 87 µM. For the same compound, the IC50 at CYP2C19 (read-out: CYP2C19 IC50, human liver microsomes, substrate head: Midazolam) was more than 10 µM; at CYP2D6 (read-out: CYP2D6 IC50, human liver microsomes, substrate DextroM) it was more than 10 µM; on CYP2C9 (read-out: CYP2C9 IC50, human liver microsomes, substrate Tolbutamide), more than 10 µM; at CYP3A4 (read-out: CYP3A4 IC50, human liver microsomes, substrate head: Mephenytoin), more than 10 µM. The “Cell Mass TC50” value in the series on H4IIE cells [2] was 80 µM. Moreover, in the series with S. typhimurium TA989, the “TA98+S9” value was “Negative (Not mutagenic < 10 μM (NEGATIVE))”. The “TA98−S9” value in the series on S. typhimurium TA989 is “Negative (Not mutagenic < 10 μM (NEGATIVE))”. For the same compound, the “Membrane Lipid Peroxidation” value with 8-Isoprostane (8-ISO) is recorded as 0. Also, the “MemTox TC50” value with H4IIE cells [3] came out at 282 µM. The “minimum TC50” value in the series with H4IIE cells [6] (H4IIE cells, 24 hr, lowest of the CeeTox endpoints) was 71 µM. The “TC50 for all general toxicity measures (range over endpoints)” value (“TC50 … (range over endpoints)” below) in the series with H4IIE cells [6] (H4IIE cells, 24 hr) lay in the range of 71 to 282 µM. In addition, the “ATP TC50” value in the series with H4IIE cells [4] was 81 µM. The “MTT TC50” value in the series on H4IIE cells [5] worked out at 71 µM. For the same compound, the “% Control(Compound)” value in the series on P-glycoprotein (PgP) stood at 68.3 % Control.
As for `O=c1c(O)c(-c2ccc(O)c(O)c2)oc2cc(O)ccc12` [Fisetin, 3,3',4',7-tetrahydroxyflavone, reference compound], the “Neuroprotection of mouse cortical neurons against glutamate” value in the series with mouse cortical neurons is “did not confer neuroprotection”. For the same compound, the 50% effective concentration (EC50) in the series on HT22 cells was 4000 nM. In the series with P-glycoprotein (MDR1), the Papp A→B at 60 min was 2.96 ×10⁻⁶ cm/s and the efflux ratio at 60 min is 0.7. The “BBB Potential” value in the series on MDR1-MDCK cells is “low”.
Regarding `CC[C@@]1(O)C(=O)OCc2c1cc1n(c2=O)Cc2cc3ccccc3nc2-1` [CAMPTOTHECIN, camptothecin, reference compound], the “Total GSH TC50” value in [1] turned out to be 5.0 µM. In addition, the “Cell Mass TC50” value with H4IIE cells [2] amounted to 3.0 µM. In the series with Caspase 3, the “Caspase 3 Activity (Index/Dose): dose” value worked out at 100 and the “Caspase 3 Activity (Index/Dose): index” value is listed as 3 (400–600 = 3). Moreover, the “Membrane Lipid Peroxidation” value with 8-Isoprostane (8-ISO) is given as 1 (1 = Modest increase with maximum values ≤ 15 pg/mL). The “MemTox TC50” value with H4IIE cells [3] was more than 300 µM. Besides, the “MemTox TC50 (μM)” value in the series on H4IIE cells [3] (listed as camptothecin) is listed as “not affected”. Besides, the “TC50 … (range over endpoints)” value in the series on H4IIE cells [6] (H4IIE cells, 24 hr) lay within 3.0 to 5.0 µM. The “Ctox ranking group: probability of in vivo toxic effects” value in the series on H4IIE cells [6] (per standard CeeTox criteria) was “high probability (1–20 high probability)”. The “ATP TC50” value in the series with H4IIE cells [4] is 5.0 µM. In addition, the “MTT TC50” value in the series on H4IIE cells [5] is 3.2 µM.
Turning to `C=C(C)[C@H]1Cc2c(ccc3c2O[C@@H]2COc4cc(OC)c(OC)cc4[C@@H]2C3=O)O1` [ROTENONE, rotenone, reference compound], the “Total GSH TC50” value in series [1] turned out to be 0.03 µM. In addition, in the series with H4IIE cells [2], the “Cell Mass TC50” value amounted to 0.09 µM. For the same compound, in the series on 8-Isoprostane (8-ISO), the “Membrane Lipid Peroxidation” value is given as 2 (2 = Concentration related increase with maximum values ≥ 15 pg/mL). Besides, the “MemTox TC50” value in the series with H4IIE cells [3] turned out to be 3.88 µM. In addition, the “TC50 … (range over endpoints)” value with H4IIE cells [6] (H4IIE cells, 24 hr) fell in the range of 0.05 to 3.88 µM. In addition, in the series on H4IIE cells [4], the “ATP TC50” value was found to be 0.05 µM. The “MTT TC50” value with H4IIE cells [5] is 0.19 µM.
Take `O=c1cc(-c2cc(O)c(O)c(O)c2)oc2ccccc12` [CSMC-19, 3',4',5'-trihydroxyflavone]: the “Total GSH TC50” value in [1] was more than 300 µM. In addition, the IC50 is more than 10 µM on CYP2C19; more than 25 µM at CYP1A2; more than 10 µM against CYP2D6; more than 10 µM on CYP2C9; more than 10 µM against CYP3A4. Also, the “Cell Mass TC50” value in the series on H4IIE cells [2] is more than 300 µM. The “TA98+S9” value in the series with S. typhimurium TA989 was “Negative (Not mutagenic < 10 μM (NEGATIVE))”. In addition, the “TA98−S9” value in the series on S. typhimurium TA989 is “Negative (Not mutagenic < 10 μM (NEGATIVE))”. The “Caspase 3 Activity (Index/Dose): dose” value with Caspase 3 turned out to be 300. Besides, the “Caspase 3 Activity (Index/Dose): index” value in the series with Caspase 3 is listed as 1 (0–200 = 1). Further, the “Membrane Lipid Peroxidation” value in the series with 8-Isoprostane (8-ISO) was 2 (2 = Concentration related increase with maximum values ≥ 15 pg/mL). Moreover, the “MemTox TC50” value in the series with H4IIE cells [3] is more than 300 µM. Also, the “ATP TC50” value in the series on H4IIE cells [4] came out at 256 µM. The compound also registered a Papp A→B at 60 min with P-glycoprotein (MDR1) of 105 ×10⁻⁶ cm/s. Also, the efflux ratio at 60 min in the series with P-glycoprotein (MDR1) was 0.01. Also, in the series on H4IIE cells [5], the “MTT TC50” value was more than 300 µM. In addition, the “% Control(Compound)” value in the series on P-glycoprotein (PgP) worked out at 88.4 % Control.
